According to ChEMBL document CHEMBL1132940, “Pharmacophore/receptor models for GABA(A)/BzR subtypes (alpha1beta3gamma2, alpha5beta3gamma2, and alpha6beta3gamma2) via a comprehensive ligand-mapping approach” (J Med Chem, 2000):

What was measured:
[1] = target: T1, GABA-A receptor; alpha-5/beta-3/gamma-2 (Homo sapiens, UniProt P18507+P28472+P31644); assay: Binding affinity for human recombinant gamma-aminobutyric-acid (GABA) A receptor alpha-5-beta-3-gamma-2; assay type: protein-complex assay
T1 sequence (P18507 whole entry): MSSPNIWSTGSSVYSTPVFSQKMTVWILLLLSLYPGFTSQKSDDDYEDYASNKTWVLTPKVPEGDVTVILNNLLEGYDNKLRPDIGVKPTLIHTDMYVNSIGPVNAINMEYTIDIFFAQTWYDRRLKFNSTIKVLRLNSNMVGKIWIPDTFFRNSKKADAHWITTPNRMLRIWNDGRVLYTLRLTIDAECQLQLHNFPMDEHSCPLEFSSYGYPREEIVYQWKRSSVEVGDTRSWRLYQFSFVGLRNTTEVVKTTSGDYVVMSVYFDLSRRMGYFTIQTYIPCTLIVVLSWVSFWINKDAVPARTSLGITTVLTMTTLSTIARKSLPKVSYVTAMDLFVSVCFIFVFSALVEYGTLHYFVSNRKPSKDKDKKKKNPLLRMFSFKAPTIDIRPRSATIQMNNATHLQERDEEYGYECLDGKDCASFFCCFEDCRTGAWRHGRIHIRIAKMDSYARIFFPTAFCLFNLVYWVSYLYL
T1 sequence (P28472 whole entry): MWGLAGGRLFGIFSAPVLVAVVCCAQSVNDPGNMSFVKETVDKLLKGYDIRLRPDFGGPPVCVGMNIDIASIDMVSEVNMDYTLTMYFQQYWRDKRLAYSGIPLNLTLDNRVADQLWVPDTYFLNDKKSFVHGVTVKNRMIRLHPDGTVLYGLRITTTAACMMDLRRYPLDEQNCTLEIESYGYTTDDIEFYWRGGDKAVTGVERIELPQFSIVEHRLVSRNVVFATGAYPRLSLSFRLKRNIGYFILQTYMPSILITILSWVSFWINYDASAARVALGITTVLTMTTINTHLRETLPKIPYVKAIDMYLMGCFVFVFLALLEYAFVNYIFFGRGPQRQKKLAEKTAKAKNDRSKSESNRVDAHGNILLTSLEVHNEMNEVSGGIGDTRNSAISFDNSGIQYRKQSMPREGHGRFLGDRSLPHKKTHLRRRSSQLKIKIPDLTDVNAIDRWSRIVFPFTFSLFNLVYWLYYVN
T1 sequence (P31644 whole entry): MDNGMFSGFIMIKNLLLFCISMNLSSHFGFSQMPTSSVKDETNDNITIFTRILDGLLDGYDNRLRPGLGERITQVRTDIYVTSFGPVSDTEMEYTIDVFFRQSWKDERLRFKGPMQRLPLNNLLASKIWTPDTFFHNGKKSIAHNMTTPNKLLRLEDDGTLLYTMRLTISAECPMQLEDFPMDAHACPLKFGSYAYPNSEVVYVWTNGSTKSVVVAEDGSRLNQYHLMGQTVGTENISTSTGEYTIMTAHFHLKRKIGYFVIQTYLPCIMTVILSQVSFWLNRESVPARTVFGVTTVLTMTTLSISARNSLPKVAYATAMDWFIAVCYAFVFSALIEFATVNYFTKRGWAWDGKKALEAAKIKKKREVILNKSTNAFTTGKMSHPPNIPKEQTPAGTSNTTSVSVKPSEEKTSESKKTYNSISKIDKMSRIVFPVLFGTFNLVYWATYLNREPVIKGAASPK

[2] = target: T2, GABA-A receptor; alpha-2/beta-3/gamma-2 (Homo sapiens, UniProt P18507+P28472+P47869); assay: Binding affinity to human recombinant gamma-aminobutyric-acid (GABA) A receptor alpha-2-beta-3-gamma-2; assay type: protein-complex assay
T2 sequence (P18507 whole entry): T1 sequence (P18507 whole entry)
T2 sequence (P28472 whole entry): T1 sequence (P28472 whole entry)
T2 sequence (P47869 whole entry): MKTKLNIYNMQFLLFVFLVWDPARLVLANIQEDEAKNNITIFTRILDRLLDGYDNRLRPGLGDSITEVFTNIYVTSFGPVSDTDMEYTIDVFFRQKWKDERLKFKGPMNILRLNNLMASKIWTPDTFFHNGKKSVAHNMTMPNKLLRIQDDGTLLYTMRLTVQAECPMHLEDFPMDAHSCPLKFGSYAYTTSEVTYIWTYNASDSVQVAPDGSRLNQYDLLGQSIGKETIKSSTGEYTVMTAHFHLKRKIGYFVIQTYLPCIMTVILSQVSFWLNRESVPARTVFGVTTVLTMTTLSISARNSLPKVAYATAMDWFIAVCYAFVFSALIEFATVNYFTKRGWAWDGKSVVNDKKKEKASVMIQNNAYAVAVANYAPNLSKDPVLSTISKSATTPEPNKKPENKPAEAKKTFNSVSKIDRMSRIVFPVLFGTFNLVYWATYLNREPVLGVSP

[3] = target: T3, GABA-A receptor; alpha-3/beta-3/gamma-2 (Homo sapiens, UniProt P18507+P28472+P34903); assay: Binding affinity for human recombinant gamma-aminobutyric-acid (GABA) A receptor alpha-3-beta-3-gamma-2; assay type: protein-complex assay
T3 sequence (P18507 whole entry): T1 sequence (P18507 whole entry)
T3 sequence (P28472 whole entry): T1 sequence (P28472 whole entry)
T3 sequence (P34903 whole entry): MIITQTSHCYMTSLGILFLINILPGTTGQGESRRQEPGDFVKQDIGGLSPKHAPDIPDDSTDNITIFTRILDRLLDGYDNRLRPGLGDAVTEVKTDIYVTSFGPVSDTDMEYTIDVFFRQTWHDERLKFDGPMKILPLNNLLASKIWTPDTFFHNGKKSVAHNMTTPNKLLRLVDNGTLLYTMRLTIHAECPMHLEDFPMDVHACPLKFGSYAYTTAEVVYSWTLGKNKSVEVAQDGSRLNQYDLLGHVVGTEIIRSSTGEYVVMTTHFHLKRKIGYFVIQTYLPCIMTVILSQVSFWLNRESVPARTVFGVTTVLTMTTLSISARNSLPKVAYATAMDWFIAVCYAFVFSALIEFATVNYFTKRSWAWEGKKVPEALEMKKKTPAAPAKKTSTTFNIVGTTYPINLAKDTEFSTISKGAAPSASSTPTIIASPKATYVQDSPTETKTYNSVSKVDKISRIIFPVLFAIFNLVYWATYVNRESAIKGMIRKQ

[4] = target: T4, GABA-A receptor; alpha-1/beta-3/gamma-2 (Homo sapiens, UniProt P14867+P18507+P28472); assay: Binding affinity for human recombinant gamma-aminobutyric-acid (GABA) A receptor alpha-1-beta-3-gamma-2; assay type: protein-complex assay
T4 sequence (P14867 whole entry): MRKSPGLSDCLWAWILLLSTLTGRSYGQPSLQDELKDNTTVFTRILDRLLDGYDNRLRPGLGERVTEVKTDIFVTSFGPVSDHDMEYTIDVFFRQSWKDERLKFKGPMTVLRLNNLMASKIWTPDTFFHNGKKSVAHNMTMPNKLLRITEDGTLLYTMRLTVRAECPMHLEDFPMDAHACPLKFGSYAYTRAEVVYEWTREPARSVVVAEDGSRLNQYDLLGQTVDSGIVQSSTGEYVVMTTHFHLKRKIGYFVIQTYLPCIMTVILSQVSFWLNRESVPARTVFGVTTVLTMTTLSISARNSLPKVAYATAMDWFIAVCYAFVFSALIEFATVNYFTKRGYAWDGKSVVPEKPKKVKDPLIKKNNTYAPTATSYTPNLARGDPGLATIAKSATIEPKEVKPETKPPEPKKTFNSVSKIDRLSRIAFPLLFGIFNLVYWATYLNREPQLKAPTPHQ
T4 sequence (P18507 whole entry): T1 sequence (P18507 whole entry)
T4 sequence (P28472 whole entry): T1 sequence (P28472 whole entry)

[5] = target: GABA-A receptor; alpha-6/beta-3/gamma-2 (Homo sapiens, UniProt P18507+P28472+Q16445); assay: Binding affinity for human recombinant gamma-aminobutyric-acid (GABA) A receptor alpha-6-beta-3-gamma-2; assay type: protein-complex assay
GABA-A receptor; alpha-6/beta-3/gamma-2, sequence (Q16445 whole entry, one chain of several): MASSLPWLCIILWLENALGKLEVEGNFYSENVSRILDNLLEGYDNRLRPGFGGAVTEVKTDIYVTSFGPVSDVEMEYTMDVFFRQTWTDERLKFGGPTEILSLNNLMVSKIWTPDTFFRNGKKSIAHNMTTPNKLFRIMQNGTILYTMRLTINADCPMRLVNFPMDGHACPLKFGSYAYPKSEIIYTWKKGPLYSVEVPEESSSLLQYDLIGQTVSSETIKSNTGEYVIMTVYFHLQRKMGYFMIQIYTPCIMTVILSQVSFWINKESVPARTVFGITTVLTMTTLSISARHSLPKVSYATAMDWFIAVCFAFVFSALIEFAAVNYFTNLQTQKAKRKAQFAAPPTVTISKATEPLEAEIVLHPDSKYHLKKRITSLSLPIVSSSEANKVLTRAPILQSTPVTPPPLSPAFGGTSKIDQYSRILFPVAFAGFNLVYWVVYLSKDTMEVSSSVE
Procedure, shortened: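 Ltk⁻ cells expressing human α6β3γ2 were harvested by scraping into PBS, centrifuged at 3000g and resuspended in 10 mM KH₂PO₄/100 mM KCl (pH 7.4). Incubation was 1 h at 4 °C with filter harvest and scintillation counting.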

[6] = Selectivity ratio of alpha1 beta-3 gamma2 GABA A / BzR and alpha5 beta-3 gamma2 GABA A / BzR

Row | SMILES | Ki [1] [nM] | Ki [2] [nM] | Ki [3] [nM] | Ki [4] [nM] | Ki [5] [nM] | Ratio [6]
1 | CN1C(=O)CN=C(c2cccs2)c2cc(F)ccc21 | 65.5 | 215 | 205 | 141 | > 300 | 2.15
2 | CN1C(=O)CN=C(c2ccccc2)c2ccccc21 | 96 | 138 | 318 | 81 | > 3000 | 0.84
3 | CCc1c(C(=O)NN)[nH]cc2nc3cc(OC)c(OC)cc3c1-2 | 91.5 | > 1000 | 570 | 896 | > 3000 | –
4 | CC(C)(C)OC(=O)c1ncn2c1[C@@H]1CCCN1C(=O)c1c(Br)cccc1-2 [BRETAZENIL] | 0.5 | 0.64 | 0.2 | 0.35 | 12.7 | –
5 | CCCCCCCCOc1ccc2c(c1)c1c(CC)c(C(=O)OCC)ncc1n2C | > 1000 | > 1000 | > 1000 | > 1000 | > 1000 | –
6 | CC(C)c1nc(-c2ncn3c2CN(C)C(=O)c2c(Cl)cccc2-3)no1 | 1.54 | 2.08 | 1.16 | 0.4 | 227 | –
7 | Clc1cc2c(cn1)[nH]c1ccccc12 | 1000 | 125 | 126 | 60.4 | > 10000 | –
8 | CCOC(=O)c1cc2c3cc(OCc4ccccc4)ccc3nc-2c[nH]1 | 271 | 169 | 284 | 7.2 | > 10000 | –
9 | COc1ccc2ncc3c(=O)n(-c4ccccc4)[nH]c3c2c1 | 0.2 | 0.1 | 0.09 | 0.11 | > 10 | –
10 | O=c1c2cnc3ccc(Cl)cc3c2[nH]n1-c1ccccc1 | 0.44 | 0.17 | 0.12 | 0.23 | 17.3 | –
11 | O=[N+]([O-])c1ccc2[nH]c3c[nH]c4c5ccccc5nc-4c3c2c1 | 1560 | 500 | 532 | 244 | > 10000 | –
12 | CCCOc1ccc2c(c1)c1c(COC)c(C(=O)OCC)ncc1n2C | 161 | 105 | 164 | 25.6 | > 10000 | –
13 | COc1ccc2c(c1)ncc1c(=O)n(-c3ccccc3)[nH]c12 | 0.84 | 1.31 | 1.26 | 1.34 | 2.03 | –
14 | COCc1c(SC#N)[nH]cc2nc3ccc(OCc4ccccc4)cc3c1-2 | 159 | 82.6 | 58.8 | 25 | > 10000 | –
15 | CN1C(=O)CN=C(C2CCC2)c2cc(F)ccc21 | > 300 | > 300 | > 300 | > 300 | > 300 | –
16 | COC(=O)c1cc2c(cn1)[nH]c1ccc(NCc3ccccc3)cc12 | 475 | 30.2 | 48.9 | 5.42 | > 10000 | –
17 | S=C=Nc1cc2c3ccccc3nc-2c[nH]1 | > 3000 | 120 | 141 | 67.2 | > 10000 | –
18 | Clc1cccn2c1nc1c3c4ccccc4nc-3c[nH]c12 | > 10000 | > 3000 | > 3000 | > 3000 | > 10000 | –
19 | c1ccc2c(c1)[nH]c1cnc3c4ccncc4[nH]c3c12 | 240 | 23.8 | 30.5 | 3 | > 10000 | –
20 | CN1C(=O)CN=C(c2ccco2)c2cc(Cl)ccc21 | > 0.44 | > 0.17 | > 0.12 | > 0.23 | > 300 | –
21 | c1cnc2c3[nH]cc4[nH]c5ccccc5c4c-3nc2c1 | 1000 | 118 | 156 | 28 | > 10000 | –
22 | CCOC(=O)c1[nH]cc2nc3ccc(OCc4ccc5ccccc5c4)cc3c-2c1CC | 270 | 291 | 300 | 183 | > 10000 | –
23 | COC(=O)c1cc2c3cc(NC4CCCCC4)ccc3nc-2c[nH]1 | 316 | 17.4 | 14.4 | 2.39 | > 10000 | –
24 | c1ccc2c(c1)[nH]c1cnc3c(nc4ccccn43)c12 | > 3000 | 228 | 284 | 105 | > 10000 | –
25 | O=c1c2cnc3ccccc3c2[nH]n1-c1ccc(Br)cc1 | 1.3 | 0.21 | 0.25 | 0.18 | 40 | –
26 | c1ccc(COc2ccc3c(c2)[nH]c2c3ncc3[nH]c4ccccc4c32)cc1 | > 10000 | 3000 | 3000 | 432 | > 10000 | –
27 | Clc1ccc2c(c1)[nH]c1c2ncc2[nH]c3ccccc3c21 | 210 | 12.2 | 24.4 | 3.9 | > 10000 | –
28 | CCOC(=O)c1[nH]cc2nc3ccc(OC)cc3c-2c1CC | 1 | 2.9 | 2.8 | 1.6 | > 1000 | –
